# Bioassay records as filed in PubChem.
# In the library only some 3.8% were active in any assay of this set; here they are far more common.
# MPTP block – permeability transition pore inhibition. isolated mouse mitochondria, Ca2+ swelling absorbance, 30 min. inhibition, % at 10 µM. AID 602449. 360,000 tested, 1.4% active;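 active means inhibition of 50% or more, scaled per plate between neutral and stimulator controls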;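 further: 0% = DMSO wells given calcium and 100% = 1 mM EGTA wells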
# V-ATPase pH – yeast V-ATPase proton transport regulation by pHLuorin | response, % at 10 µM | S. cerevisiae, pHLuorin cytosolic pH fluorescence | 350,000 tested, 0.37% active; in the data active means response mostly above about 7.3%, no sharp cut-off; inactive means mostly below about 5.4%; further: actives read high
# T cell HTS – T cell immune modulators affecting CD8 T cell-vesicle binding. 2C CD8+ T cell-vesicle binding, flow cytometry; hits give low values. AID 2052. 330,000 tested, 0.068% active. response (vesicle binding), % at 7 µM;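 active means response, share of CD8 T cells binding vesicles, and their 90th percentile fluorescence all below set limits, cut at about 80% in these data, passing the limit was not always enough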;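 further: values below 100% mean blocked vesicle binding to the CD8+ T cells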
#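 Material: 2C TCR transgenic mouse naive CD8+ T cells, MACS-purified. Also added: QL9-charged Drosophila Ld/ICAM-1/B7-1 vesicles. Timing: binding 1.5 h at 37 °C. Measured by: high-throughput flow cytometry with anti-B7-1 and anti-CD8 staining. Read-out: percent CD8+ FL2 mean versus row control. Controls: Unloaded micro-vesicles (low), QL9 vesicles with 0.7% DMSO (high).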
# rCAG binder-1 – binds r(CAG) RNA repeats | inhibition, % at 3 µM | AID 651821 | 370,000 tested, 1.3% active | r(CAG) RNA repeat, TO-PRO-1 dye displacement fluorescence;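 active means inhibition above the plate cutoff, the mean of all test compounds on that plate plus 3 SD, cut at about 35% in these data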;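 further: 0% = DMSO alone and 100% = 100 µM mitoxantrone as full dye displacement; higher means more dye released from RNA so lower well fluorescence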
# B2AR ag – agonists of human beta-2 adrenergic receptor inducing internalization | Am2.2-beta2AR cells, FAP receptor internalization, flow cytometry | response, % (concentration not given with the values) | 340,000 tested, 0.43% active | AID 504454;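 active means response above a set limit, near 3 SD of response in nonfluorescent compounds, cut at about 42% in these data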
# Target sequence (P07550 whole entry, looked up): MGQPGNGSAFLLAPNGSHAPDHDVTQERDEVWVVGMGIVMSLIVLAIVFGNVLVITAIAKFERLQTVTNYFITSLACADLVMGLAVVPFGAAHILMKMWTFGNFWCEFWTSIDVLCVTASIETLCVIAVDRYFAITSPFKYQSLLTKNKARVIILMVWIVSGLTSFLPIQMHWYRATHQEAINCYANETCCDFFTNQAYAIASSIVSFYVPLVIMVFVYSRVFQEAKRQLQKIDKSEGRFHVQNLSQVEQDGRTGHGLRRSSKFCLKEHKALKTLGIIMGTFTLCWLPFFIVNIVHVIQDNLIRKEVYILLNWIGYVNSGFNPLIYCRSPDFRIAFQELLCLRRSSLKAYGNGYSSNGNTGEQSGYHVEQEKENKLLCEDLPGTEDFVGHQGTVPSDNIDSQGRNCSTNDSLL
# Exocytosis inh – lytic granule exocytosis inhibition; TALL-104 LAMP-1 surface exposure, flow cytometry; cells stimulated with thapsigargin and PMA; AID 651702; inhibition, % at 10 µM; 360,000 tested, 0.66% active;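 active means inhibition above about 55%, limit read from the data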
# rCAG bind conf – r(CAG) RNA repeat binding, confirmation. inhibition, % at 3 µM. TO-PRO-1 dye displacement fluorescence. 4,300 tested, 70% active. shares compounds with rCAG binder-1;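 active means inhibition above a per-plate cutoff, the mean inhibition of sample wells plus 3 SD, cut at about 35% in these data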;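 further: loss of TO-PRO-1 fluorescence as compound displaces dye from 1x1 AA loop RNA; 0% = DMSO only wells and 100% = 100 µM mitoxantrone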
# dCAG dye counter – DNA CAG dye complex inhibition counter-screen | d(CAG) DNA oligo TO-PRO-1 dye displacement, fluorescence | inhibition, % at 3 µM | shares compounds with rCAG binder-1 | 4,300 tested, 94% active;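 active means inhibition above its plate's cutoff, the mean test-well inhibition plus 3 SD, cut at about 4.8% in these data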;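 further: 0% = DNA dye mix with DMSO and 100% = 100 µM mitoxantrone; hits displace the dye from DNA and so lower well fluorescence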
# DNA CAG DR – counter-screen for rCAG binders: inhibitors of DNA CAG TO-PRO-1 complex. shares compounds with rCAG binder-1. AID 686960. DNA CAG/GTC duplex TO-PRO-1 dye displacement fluorescence. 250 tested, 20% active. IC50, µM; in the data active means IC50 below about 10 µM
# dCAG TOPRO ctr – counter-screen for rCAG binders: DNA CAG TO-PRO-1 complex inhibitors, late stage | IC50, µM | d(CAG) DNA duplex TO-PRO-1 dye displacement, fluorescence | shares compounds with rCAG binder-1 | 30 tested, 80% active
# rCAG binder-2 – r(CAG) repeat RNA binding, TO-PRO-1 displacement | shares compounds with rCAG binder-1 | r(CAG) RNA TO-PRO-1 dye displacement, fluorescence | IC50, µM | 30 tested, 100% active | AID 720651
# The depositor's hits bear a star; i = inactive; nt = not tested or not shown. Unless noted, how the calls were made is not given here.
SMILES,MPTP block,V-ATPase pH,T cell HTS,rCAG binder-1,B2AR ag,Exocytosis inh,rCAG bind conf,dCAG dye counter,others
CCOc1ccc(-n2c(SCC(=O)Nc3ccc(S(=O)(=O)Nc4nccs4)cc3)nnc2-c2ccncc2)cc1,nt,nt,nt,69*,nt,nt,59*,26*,
CC(C)(C)OC(=O)N1CCC(c2cc(=O)n3[nH]cc(C(=O)NC4CCCC4)c3n2)CC1,0,2,943,55*,17,-7,48*,13*,
Nn1c(SCC(=O)Nc2ccc(C(=O)O)cc2)nnc1-c1ccco1,nt,nt,nt,1,nt,nt,nt,nt,
CC(=O)Oc1cccc(C(=O)Nc2cccc(C(=O)Nc3ccccc3C(=O)O)c2)c1,0,2,236,56*,-2,3,37*,8.4*,
N#Cc1cccc(NC(=O)OCCN2C(=O)CCC23CCC(c2ccc(Cl)cc2)CC3)c1 (stereo not drawn),nt,nt,nt,3,nt,nt,nt,nt,
O=C(Nc1ccc(Cl)c(Cl)c1)C1CCCN(c2nnc(-n3cccc3)s2)C1 (stereo not drawn),nt,nt,nt,7,nt,nt,nt,nt,
CCc1ccc(/C=C/C(=O)c2cc(Br)ccc(=O)c2O)cc1,4,-5,271,46*,21,15,54*,25*,
CCN(CC)S(=O)(=O)c1cccc(-c2n[nH]c(=S)n2/N=C/c2ccc(OC)cc2)c1,1,3,225,50*,-5,-3,46*,12*,
COc1ccc(C(=O)Nc2ccc(C(=O)Nc3cccc(C)c3)cc2)cc1,1,3,561,-1,0,-2,nt,nt,
O=C(Nc1ccccc1C(=O)NCc1ccccc1)c1ccccc1Br,0,-1,237,-2,-2,-6,nt,nt,
CCOc1cc(/C=C(\CC(=O)O)c2nc3ccccc3s2)ccc1OCC(=O)Nc1cccc(C(F)(F)F)c1,-2,-3,nt,67*,4,-4,53*,18*,
C(=N\Nc1nc(-c2ccccc2)cs1)/c1ccncc1,-1,-1,245,6,-13,-2,nt,nt,
CN(Cc1ccccc1)C(=O)c1cccc(NC(=O)Cc2cccc(NC(=O)C3CCN(C(=O)CCc4ccccc4)CC3)c2)c1,nt,nt,nt,9,nt,nt,nt,nt,
O=C(O)c1ccc(NNC(=S)Nc2cc(C(F)(F)F)ccc2Cl)cc1,1,1,149,39*,2,-7,15,4.7*,
O=C(OCCN1CCN(C2CN(Cc3cn(Cc4ccccc4F)nn3)S(=O)(=O)C2)CC1)c1cc2ccccc2o1 (stereo not drawn),nt,nt,nt,-2,nt,nt,nt,nt,
COc1cc2c(C(=O)O)c(C)n(-c3ccccc3)c2c2ccccc12,3,-3,333,36*,-1,3,22,6.1*,
Cc1cc(F)ccc1S(=O)(=O)Nc1ccccc1C(=O)Nc1ccc2[nH]c(=O)[nH]c2c1,1,3,591,61*,-3,-3,63*,26*,
COc1ccc(/C(N)=N/OC(=O)Cc2cccs2)cc1OC,-2,0,85,2,11,1,nt,nt,
Cc1ccccc1S(=O)(=O)N(C)C[C@@H]1OCc2cn(nn2)CCCC(=O)N([C@@H](C)CO)C[C@H]1C,nt,nt,nt,2,nt,nt,nt,nt,
CCOC(=O)c1cc(C#N)c(SCC(=O)Nc2ccc(C(C)=O)cc2)[nH]c1=O,12,-3,41,43*,10,-13,44*,10*,
Nc1nonc1-c1nc2ccccc2n1CC(=O)N/N=C/c1ccc(-c2cccc(C(=O)O)c2)o1,-2,1,nt,61*,2,-3,46*,14*,
COC(=O)[C@]12C[C@H](CC(=O)NCc3ccc(C)o3)C(=O)N(Cc3ccco3)C1=C[C@H](C1CCCC1)O[C@@H]2C,nt,nt,nt,4,nt,nt,nt,nt,
Cc1ccc2nc(-c3ccc(CN4CCC5(CC4)CNc4ccccc45)cc3)c(-c3ccccc3)nc2c1,nt,nt,nt,12,nt,nt,nt,nt,
COC(=O)c1sc(N2C(=O)C(O)=C(C(=O)c3ccc(C)o3)C2c2ccc([N+](=O)[O-])cc2)nc1C (stereo not drawn),0,-1,281,66*,0,-1,68*,28*,DNA CAG DR=3.3*
O=C(O)CSc1cc(C(=O)c2cc(F)ccc2O)cn2c(=O)c3c(-c4ccccc4)csc3nc12,14,5,96,85*,11,13,90*,70*,
SMILES,MPTP block,V-ATPase pH,T cell HTS,rCAG binder-1,B2AR ag,Exocytosis inh,rCAG bind conf,dCAG dye counter,others
Cc1[nH]nc2c1C(c1ccc(Br)cc1)N(Cc1ccccc1)C2=O (stereo not drawn),nt,nt,nt,3,nt,nt,nt,nt,
COc1ccc(-c2cc(C(=O)NNC(=S)NC(=O)c3c(-c4ccccc4)noc3C)[nH]n2)cc1,9,-1,295,70*,-2,-4,75*,33*,DNA CAG DR=i;dCAG TOPRO ctr=i;rCAG binder-2=0.99*
CCOC(=O)c1c(NC(=O)c2ccccc2C(=O)O)sc2c1CCCC2,3,1,i,55*,2,3,46*,16*,
CCOC(=O)N1CCN(C(=O)C[C@H]2C[C@@]3(C(=O)OC)C(=C[C@H](C(C)C)O[C@@H]3C3CC3)N(Cc3cccc4ccccc34)C2=O)CC1,nt,nt,nt,5,nt,nt,nt,nt,
CCN(CC)S(=O)(=O)c1cccc(-c2n[nH]c(=S)n2/N=C/c2ccc(OC(F)F)cc2)c1,5,-1,405,78*,8,1,64*,22*,
O=C(O)/C(=C\c1ccc(Br)cc1)c1ccc(S(=O)(=O)N2CCCCC2)s1,6,-1,208,47*,-6,2,67*,25*,DNA CAG DR=i;dCAG TOPRO ctr=8.3*;rCAG binder-2=2.8*
COc1ccccc1-c1cccc2c3c([nH]c12)[C@@H]1C[C@H]2[C@@H](CN1CC3)[C@H](C)ON2C,nt,nt,nt,5,nt,nt,nt,nt,
COc1ccc(N(CC(=O)Nc2cccc(C(F)(F)F)c2)S(=O)(=O)c2c(C)[nH]c(=O)[nH]c2=O)cc1,2,-1,581,37*,0,-3,33,8.3*,
COC(=O)[C@]12C[C@H](CC(=O)NCc3cccc(C(F)(F)F)c3)C(=O)N(Cc3cccc4ccccc34)C1=C[C@H](C(C)(C)C)O[C@@H]2C,nt,nt,nt,2,nt,nt,nt,nt,
Cc1ccc(N=Nc2c(O)[nH]c(=O)[nH]c2=O)cc1S(=O)(=O)Nc1ccc(Br)cc1,0,3,292,36*,8,0,32,11*,
COc1ccc(CC(N)c2csc(NC(=O)Nc3cccc(C(F)(F)F)c3)n2)cc1 (stereo not drawn),2,nt,nt,47*,nt,-26,26,7.1*,
O=C(C1CCCN1S(=O)(=O)c1cccc2ccccc12)N1CCN(c2ccccc2)CC1 (stereo not drawn),nt,nt,nt,3,nt,nt,nt,nt,
CCOC(=O)c1c(N2C(=O)Nc3ccccc3N2O)sc2c1CCCC2,1,4,120,38*,18,1,30,6.7*,
O=C(Nc1ccc(N2CCCC2)c(Cl)c1)c1ccco1,0,-1,416,8,-6,-3,nt,nt,
